{"source": "paper PMC4428392", "about": "(Anti-Cancer Agents in Medicinal Chemistry, 2014)", "key": {"[1]": {"system": "cleaved PARP in HCT-116 cells", "experiment": "Level of cleaved PARP by flow cytometry", "type": "cell-based, Human", "conditions": "HCT-116, hypoxia, 30 µM, 24 h"}, "HCT-116 cells [2]": {"system": "HCT-116 cells", "experiment": "ROS analysis by flow cytometry", "type": "cell-based, Human", "in_short": "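HCT-116 cells were treated with test compound at 15 or 30 µM in normoxia or hypoxia (24 h per methods; legend states 18 h). They were stained with CM-H2DCFDA for 45 min, collected, and analysed on a FACSCalibur flow cytometer. Fluorescence was normalised to solvent control; mean ± SEM, n=3.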"}, "MCF-7": {"system": "MCF-7", "experiment": "MTT cytotoxicity assay in normoxia and hypoxia, MCF-7", "type": "cell-based, Human", "in_short": "(§1)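 MCF-7 and HCT-116 were grown in DMEM; NCI-H460 in RPMI 1640 plus 10 mM HEPES; all media had 10% FBS, pyruvate and 1.5 g/L bicarbonate. Cells were seeded at 20000/well and grown 24 h at 20% O2, 5% CO2, 37 °C. Serial compound concentrations were then given for 24 h in normoxia, or for 6 h hypoxia (3% O2) followed by 18 h normoxia. MTT was read at 545 nm. IC50 came from linear regression of % inhibition versus log concentration, and HCR = IC50 normoxia/IC50 hypoxia.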"}, "γ-H2AX in HCT-116 cells": {"system": "γ-H2AX in HCT-116 cells", "experiment": "Level of γ-H2AX by flow cytometry", "type": "cell-based, Human", "conditions": "30 µM, 24 h"}, "NCI-H460": {"system": "NCI-H460", "experiment": "MTT cytotoxicity assay in normoxia and hypoxia, NCI-H460", "type": "cell-based, Human", "conditions": "Homo sapiens", "in_short": "as §1"}, "[3]": {"system": "caspase 3/7 in HCT-116 cells", "experiment": "Caspase 3/7 activity", "type": "cell-based, Human", "conditions": "30 µM, 24 h", "in_short": "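HCT-116 cells were exposed to test compound at 30 µM for 24 h in normoxia or hypoxia. Cells were harvested, washed in PBS, centrifuged (350 g, 5 min) and stained with a FAM-FLICA caspase-3/7 inhibitor kit. Active caspase 3/7 was measured by flow cytometry. Data are mean ± SEM, n=3, compared with solvent control by one-way ANOVA with Tukey post hoc test.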"}, "[4]": {"system": "γ-H2AX and cleaved PARP in HCT-116 cells", "experiment": "Dual-parameter γ-H2AX and cleaved PARP flow cytometry", "type": "cell-based, Human", "conditions": "30 µM, 24 h"}, "HCT-116 cells [5]": {"system": "HCT-116 cells", "experiment": "Cell cycle assay by flow cytometry", "type": "cell-based, Human", "conditions": "24 h"}, "[6]": {"experiment": "Partition coefficient octanol/aqueous buffer pH 7.4 by HPLC", "type": "physicochemical", "conditions": "octanol/phosphate buffer pH 7.4, HPLC", "in_short": "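Octanol/phosphate buffer (pH 7.4) distribution was determined by HPLC at the compound retention time. Conditions: RP-18E column (4.6 × 150 mm, 5 µm) at 25 °C; isocratic water:acetonitrile 70:30 with 0.7% acetic acid at 0.5 mL/min; UV detection at 285 nm. Samples were dissolved in DMSO or methanol.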"}, "HCT-116": {"system": "HCT-116", "experiment": "MTT cytotoxicity assay in normoxia and hypoxia, HCT-116", "type": "cell-based, Human", "conditions": "for IC50: Homo sapiens", "in_short": "as §1"}}, "note": "Where “and” joins values, the source holds several entries; their conditions need not be identical. Equal values may be shown once. Read-outs that look alike come from different tables or passages of the source.", "data": [{"smiles": "Nc1n[n+]([O-])c2ccccc2[n+]1[O-]", "note": "[TPZ, 3-amino-1,2,4-benzotriazine-1,4-dioxide, reference compound]", "values": [{"measurement": "cleaved PARP", "setting": "[1]", "value": "approximately 10%"}, {"measurement": "increase of ROS relative to control medium", "setting": "HCT-116 cells [2]; HCT-116, hypoxia, 15 µM", "value": 6, "unit": "fold"}, {"measurement": "increase of ROS relative to control medium", "setting": "HCT-116 cells [2]; HCT-116, hypoxia, 30 µM", "value": 10.5, "unit": "fold"}, {"measurement": "increase of ROS relative to control medium", "setting": "HCT-116 cells [2]; HCT-116, normoxia, 15 µM", "value": 1.5, "unit": "fold"}, {"measurement": "increase of ROS relative to control medium", "setting": "HCT-116 cells [2]; HCT-116, normoxia, 30 µM", "value": 2, "unit": "fold"}, {"measurement": "HCR = IC50 (aerobic)/IC50 (hypoxia)", "setting": "MCF-7", "value": 6.3}, {"measurement": "expression of γ-H2AX", "setting": "γ-H2AX in HCT-116 cells; HCT-116, hypoxia, solvent control 4%", "value": "around 30%"}, {"measurement": "effect on expression of γ-H2AX", "setting": "γ-H2AX in HCT-116 cells; HCT-116, normoxia", "value": "no significant effect"}, {"measurement": "IC50", "setting": "NCI-H460; NCI-H460, 24 h, read-out: Cytotoxicity (IC50) NCI-H460 N", "value": "85 ± 9.7", "unit": "µM"}, {"measurement": "IC50", "setting": "NCI-H460; NCI-H460, read-out: Cytotoxicity (IC50) NCI-H460 H", "value": "32.9 ± 2.1", "unit": "µM"}, {"measurement": "level of active caspase 3/7", "setting": "[3]; HCT-116, hypoxia, solvent control 7%", "value": "about 41%"}, {"measurement": "effect on level of active caspase 3/7", "setting": "[3]; HCT-116, normoxia", "value": "no apparent effect"}, {"measurement": "cells expressing both γ-H2AX and cleaved PARP (upper right quadrant)", "setting": "[4]; HCT-116, hypoxia", "value": 1.9, "unit": "%"}, {"measurement": "cells expressing both γ-H2AX and cleaved PARP (upper right quadrant)", "setting": "[4]; HCT-116, normoxia", "value": 0.1, "unit": "%"}, {"measurement": "G1 (%)", "setting": "HCT-116 cells [5]; HCT-116, hypoxia, 15 µM", "value": "22.5±9.4", "unit": "%"}, {"measurement": "G2/M (%)", "setting": "HCT-116 cells [5]; HCT-116, hypoxia, 15 µM", "value": "35.2% and 35.2±4.9%"}, {"measurement": "S (%)", "setting": "HCT-116 cells [5]; HCT-116, hypoxia, 15 µM", "value": "34.7±6.0", "unit": "%"}, {"measurement": "Sub-G1 (%)", "setting": "HCT-116 cells [5]; HCT-116, hypoxia, 15 µM", "value": "7.3% and 7.3±2.7%"}, {"measurement": "G1 (%)", "setting": "HCT-116 cells [5]; HCT-116, hypoxia, 30 µM", "value": "26.3±5.5", "unit": "%"}, {"measurement": "G2/M (%)", "setting": "HCT-116 cells [5]; HCT-116, hypoxia, 30 µM", "value": "27.3% and 27.3±1.3%"}, {"measurement": "S (%)", "setting": "HCT-116 cells [5]; HCT-116, hypoxia, 30 µM", "value": "29.6±4.7", "unit": "%"}, {"measurement": "Sub-G1 (%)", "setting": "HCT-116 cells [5]; HCT-116, hypoxia, 30 µM", "value": "16.5% and 16.5±1.2%"}, {"measurement": "G1 (%)", "setting": "HCT-116 cells [5]; HCT-116, normoxia, 15 µM", "value": "41.9±1.7", "unit": "%"}, {"measurement": "G2/M (%)", "setting": "HCT-116 cells [5]; HCT-116, normoxia, 15 µM", "value": "33.1% and 33.1±3.7%"}, {"measurement": "S (%)", "setting": "HCT-116 cells [5]; HCT-116, normoxia, 15 µM", "value": "21.9±2.4", "unit": "%"}, {"measurement": "G1 (%)", "setting": "HCT-116 cells [5]; HCT-116, normoxia, 30 µM", "value": "35.3% and 35.3±1.4%"}, {"measurement": "G2/M (%)", "setting": "HCT-116 cells [5]; HCT-116, normoxia, 30 µM", "value": "39.1% and 39.1±4.0%"}, {"measurement": "S (%)", "setting": "HCT-116 cells [5]; HCT-116, normoxia, 30 µM", "value": "22.1±2.9", "unit": "%"}, {"measurement": "Sub-G1 (%)", "setting": "HCT-116 cells [5]; HCT-116, normoxia, 30 µM", "value": "3.2±0.5", "unit": "%"}, {"measurement": "Log P7.4", "setting": "[6]", "value": -0.42}, {"measurement": "HCR = hypoxic cytotoxicity ratio IC50 (aerobic)/IC50 (hypoxic)", "setting": "HCT-116; HCT-116", "value": 2.6}, {"measurement": "IC50", "setting": "HCT-116; HCT-116, 24 h, read-out: Cytotoxicity (IC50) HCT-116 N", "value": "89.1 ± 14.5", "unit": "µM"}, {"measurement": "IC50", "setting": "HCT-116; HCT-116, read-out: Cytotoxicity (IC50) HCT-116 H", "value": "34.8 ± 8.3", "unit": "µM"}, {"measurement": "IC50", "setting": "HCT-116; HCT-116, read-out: Cytotoxicity (IC50), cell kill under hypoxia", "value": 34.8, "unit": "µM"}]}]}
